The test system of data set [1] is human hepatoma cancer cell line (HepG2). Briefly: cells. It is filed as cell-based. The conditions noted are these: HepG2, 72 h, read-out: IC50, anti-proliferative activity.
Data set [2] relates to human lung cancer cell line (HCC827). Put plainly: cells. In kind it is cell-based. The conditions noted are these: HCC827, 72 h, read-out: IC50, anti-proliferative activity.
Data set [3] has as its system human breast cancer cell line (MCF7). Put plainly: cells. The settings on record: MCF7, 72 h, read-out: IC50, anti-proliferative activity. In kind it is cell-based.
For data set [4], the target named is T1, α-Mannosidase (α-Man) (Canavalia ensiformis, UniProt C0HJB3).
T1 sequence (C0HJB3 1-562 limits assumed): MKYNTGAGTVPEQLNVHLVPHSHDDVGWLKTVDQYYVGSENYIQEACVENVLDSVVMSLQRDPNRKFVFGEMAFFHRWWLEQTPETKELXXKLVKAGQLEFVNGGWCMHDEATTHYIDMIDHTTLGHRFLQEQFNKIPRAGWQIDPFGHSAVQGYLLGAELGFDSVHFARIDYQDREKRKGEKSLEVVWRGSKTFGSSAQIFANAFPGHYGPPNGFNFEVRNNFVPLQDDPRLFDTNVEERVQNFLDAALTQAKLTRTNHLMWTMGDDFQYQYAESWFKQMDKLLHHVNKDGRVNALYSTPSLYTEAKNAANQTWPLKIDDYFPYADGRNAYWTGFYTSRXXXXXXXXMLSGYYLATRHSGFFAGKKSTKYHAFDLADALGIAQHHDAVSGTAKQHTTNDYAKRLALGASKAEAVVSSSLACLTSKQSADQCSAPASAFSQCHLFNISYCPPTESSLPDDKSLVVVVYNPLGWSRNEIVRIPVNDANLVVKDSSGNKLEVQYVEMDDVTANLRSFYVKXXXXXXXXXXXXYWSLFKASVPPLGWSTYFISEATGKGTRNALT
T1 sequence (C0HJB3 563-981 partner limits assumed): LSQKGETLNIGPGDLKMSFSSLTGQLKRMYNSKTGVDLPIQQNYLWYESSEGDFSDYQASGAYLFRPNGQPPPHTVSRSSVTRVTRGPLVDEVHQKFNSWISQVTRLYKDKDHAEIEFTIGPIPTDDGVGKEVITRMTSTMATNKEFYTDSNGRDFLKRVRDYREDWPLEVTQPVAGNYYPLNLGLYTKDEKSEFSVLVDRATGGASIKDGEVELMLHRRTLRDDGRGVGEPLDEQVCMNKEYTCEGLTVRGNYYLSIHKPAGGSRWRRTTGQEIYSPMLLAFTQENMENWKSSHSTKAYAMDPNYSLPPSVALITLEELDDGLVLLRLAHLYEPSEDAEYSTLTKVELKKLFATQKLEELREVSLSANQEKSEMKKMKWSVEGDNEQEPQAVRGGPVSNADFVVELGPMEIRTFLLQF
Put plainly: SPR interaction analysis between compounds and immobilised α-Man. The settings on record: for Kd: KD (equilibrium dissociation constant), kinetic analysis, SPR, 25 °C, 1:1 Langmuir binding model; for kon: read-out: ka (association rate constant); for koff: read-out: kd (dissociation rate constant). It is filed as binding, Canavalia ensiformis (Jack bean). In a few lines: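 The α-Man chip was referenced against an enzyme-free channel. Each test compound was run at six concentrations in a twofold series, injected in parallel at 25 μL/min and 25 °C, with 12 min association and 20 min dissociation. A 4.0–6.0% DMSO calibration curve was applied. Runs were done in triplicate. ka, kd and KD came from a global 1:1 Langmuir fit; equilibrium constants came from steady-state analysis.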

Data set [5] has as its system mouse fibroblast cells (L929). Briefly: CCK-8 toxicity on normal cells, L929. It is filed as cell-based. The settings on record: L929, under the condition of keeping 90% cell viability.
The target in data set [6] is T1, α-Mannosidase (α-Man). Briefly: SPR bioactivity assessment: binding ability. The arrangement: species or system Canavalia ensiformis (Jack bean). The settings on record: swainsonine standard solution, PBST running buffer. In a few lines: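 Jack bean α-Man was amine-coupled onto the GLH chip binding channel after sulfo-NHS/EDC activation. Coupling was at 20 μg/mL in 10 mmol/L sodium acetate, pH 4, at 25 μL/min for 360 s, followed by ethanolamine blocking. A reference channel was activated and blocked without enzyme. A positive-control inhibitor standard was injected, with PBST (10 mmol/L Na3PO4, 150 mmol/L NaCl, 0.005% Tween 20, pH 7.4) as the blank. The response was followed during association.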

Each structure is given as a SMILES string.

A word on the IC50: it is the concentration that gives 50% inhibition. Broadly, the Kd is the free concentration of one partner at which half of the binding sites on the other are occupied at equilibrium, for simple one-to-one binding. Higher therefore signals lower affinity.

For the compound `O=c1c2ccccc2nc2n1CCC2` [Compound 3, Deoxyvasicinone], the IC50 in data set [1] was found to be 5.7 µM. Besides, the IC50 in data set [2] stood at 0.75 µM. In addition, the IC50 in data set [3] was found to be 7.21 µM. Further, at α-Mannosidase (α-Man) [4], the Kd worked out at 47.3 µM, the kon was found to be 73.3 M⁻¹ s⁻¹ and the koff was 0.00347 s⁻¹. For the same compound, the safe dose in data set [5] turned out to be 20 µmol/L.

For `O=Cc1ccc(O)cc1` [Compound 1, p-Hydroxybenzaldehyde], at α-Mannosidase (α-Man) [4], the Kd was found to be 1370 µM, the kon amounted to 1.54 M⁻¹ s⁻¹ and the koff was 0.00211 s⁻¹.

Compound `COc1cc2ncnc(Nc3ccc(F)c(Cl)c3)c2cc1OCCCN1CCOCC1` [Gefitinib, reference compound] returned a safe dose in data set [5] of 40 µmol/L.

Take `COc1cc(C=O)cc(OC)c1O` [Compound 2, 3,5-Dimethoxy-4-hydroxy-benzaldehyde]: on α-Mannosidase (α-Man) [4], the Kd turned out to be 347 µM, the kon worked out at 12 M⁻¹ s⁻¹ and the koff came to 0.00418 s⁻¹.

For `O[C@H]1[C@H]2[C@H](O)CCCN2C[C@H]1O` [swainsonine, Swainsonine], at α-Mannosidase (α-Man) [6], the “response signal during association” value is 20 RU.
